Read-outs that look alike come from different tables or passages of the source. One block for each compound: values may come before it.
Experiments:
plaque psoriasis = conditions: cited from earlier work; for Mean total lesion score decrease from baseline: week 4
psoriasis = conditions: week 4; 13-point scale; cited from earlier work
[1] = Plasma pharmacokinetics after 4 weeks of topical treatment; format: in vivo, human; conditions: approx. 1.5% BSA, comparator Pfizer, data on file
Method in brief: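 Adults with mild-to-moderate chronic plaque psoriasis applied test-compound ointment (one formulation 2%, 20 mg g−1) twice daily for 4 weeks at 3 mg cm−2 to a fixed 300 cm2 area. Week-4 plasma sampled predose and 1, 2, 4–9 h post-dose.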

SMILES: N#CC[C@H](C1CCCC1)n1cc(-c2ncnc3[nH]ccc23)cn1 [INCB018424]
Tolerability of topical application (plaque psoriasis; cream, 4 weeks): well tolerated
Mean total lesion score decrease from baseline (plaque psoriasis; 1.0% cream daily): 53%
Mean total lesion score decrease from baseline (plaque psoriasis; 1.5% cream twice daily): 54%

SMILES: CCC(=O)OCC(=O)[C@@]1(OC(=O)CC)[C@@H](C)C[C@H]2[C@@H]3CCC4=CC(=O)C=C[C@]4(C)[C@@]3(F)[C@@H](O)C[C@@]21C [betamethasone dipropionate]
Total lesion sum score percentage change from baseline (psoriasis): –41%

Mean systemic exposure lower than with oral tofacitinib 2 mg twice daily [1]: approximately 40 fold
SMILES: C[C@@H]1CCN(C(=O)CC#N)C[C@@H]1N(C)c1ncnc2[nH]ccc12 [tofacitinib, Tofacitinib]
